Converted amounts (≈) assume the structure as drawn.
Columns and labels:
HEK293 = assay: Cytotoxicity against human HEK-293 cells assessed as reduction in cell viability at 31.3 microg/ml; type: toxicity, cell-based; conditions: dose 31.3 µg/ml
In short: (§1)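 Cells in DMEM with 10% FBS and 1% Pen/Strep, seeded at 10,000 cells/well and held overnight at 37 °C, 5% CO2. Compounds added at final 31.3-0.12 µg/mL (0.05% DMSO vehicle) for 24 h. Resazurin then added for 6 h; fluorescence read at ex 560/em 590. Triton X-100 1% as positive control; values normalized to vehicle. Run in quadruplicate.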

J774.A1 = assay: Cytotoxicity against J774A.1 cells assessed as reduction in cell viability at 31.3 microg/ml; type: toxicity, cell-based; conditions: mouse, dose 31.3 µg/ml; in short: as §1
[Candida] auris [1] = Antifungal activity against Candida auris AR Bank # 0384 assessed as fungal growth inhibition by double dilution method; type: functional; conditions: Candidozyma auris
In short: (§2)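 Broth microdilution after CLSI M27-A3/M38-A2 with minor changes. Single colony grown overnight in YPD at 35 °C, 200 rpm. Compound final range 0.06-31.3 µg/mL; incubated 48 h at 35 °C.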

Candida albicans [2] = assay: Antifungal activity against Candida albicans ATCC 64124 assessed as fungal growth inhibition by double dilution method; type: functional
In short: (§3)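 Broth microdilution after CLSI M27-A3/M38-A2 with minor modifications. A single colony was grown overnight in YPD at 35 °C with shaking at 200 rpm. Cells were mixed 1:1 with compound (final 0.06-31.3 µg/mL, from DMSO stocks) and incubated 48 h at 35 °C.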

Candida albicans [3] = assay: Antifungal activity against itraconazole/fluconazole resistant Candida albicans ATCC MYA-1003 assessed as fungal growth inhibition by double dilution method; type: functional; in short: as §3
Nakaseomyces glabratus [4] = assay: Antifungal activity against Candida glabrata ATCC 22019 assessed as fungal growth inhibition by double dilution method; type: functional; in short: as §2
Aspergillus terreus = assay: Antifungal activity against Aspergillus terreus ATCC MYA-3633 assessed as fungal growth inhibition by double dilution method; type: functional
[Candida] auris [5] = Antifungal activity against Candida auris AR Bank # 0390 assessed as fungal growth inhibition by double dilution method; type: functional; conditions: Candidozyma auris; in short: as §2
Cryptococcus neoformans = assay: Antifungal activity against Cryptococcus neoformans ATCC MYA-895 assessed as fungal growth inhibition by double dilution method; type: functional; in short: as §2
Candida albicans [6] = assay: Antifungal activity against Candida albicans ATCC 10231 assessed as fungal growth inhibition by double dilution method; type: functional; in short: as §2
Candida albicans [7] = assay: Antifungal activity against itraconazole/fluconazole resistant Candida albicans ATCC MYA-1237 assessed as fungal growth inhibition by double dilution method; type: functional; in short: as §3
Candida albicans [8] = assay: Antifungal activity against itraconazole/fluconazole resistant Candida albicans ATCC 90819 assessed as fungal growth inhibition by double dilution method; type: functional; in short: as §3
Candida albicans [9] = assay: Antifungal activity against itraconazole/fluconazole susceptible Candida albicans ATCC MYA-2876 assessed as fungal growth inhibition by double dilution method; type: functional; in short: as §3
Nakaseomyces glabratus [10] = assay: Antifungal activity against Candida glabrata ATCC 2001 assessed as fungal growth inhibition by double dilution method; type: functional; in short: as §2
Aspergillus nidulans = assay: Antifungal activity against Aspergillus nidulans ATCC 38163 assessed as fungal growth inhibition by double dilution method; type: functional
Aspergillus fumigatus [11] = assay: Antifungal activity against Aspergillus fumigatus NRRL 5109 assessed as fungal growth inhibition by double dilution method; type: functional
Pichia kudriavzevii = assay: Antifungal activity against Pichia kudriavzevii ATCC 6258 assessed as fungal growth inhibition by double dilution method; type: functional; in short: as §2
Aspergillus flavus = assay: Antifungal activity against Aspergillus flavus ATCC MYA-3631 assessed as fungal growth inhibition by double dilution method; type: functional
Aspergillus fumigatus [12] = assay: Antifungal activity against Aspergillus fumigatus NRRL 6113 assessed as fungal growth inhibition by double dilution method; type: functional
Candida albicans [13] = assay: Antifungal activity against itraconazole/fluconazole susceptible Candida albicans ATCC MYA-2310 assessed as fungal growth inhibition by double dilution method; type: functional; in short: as §3
Aspergillus fumigatus [14] = assay: Antifungal activity against Aspergillus fumigatus NRRL 163 assessed as fungal growth inhibition by double dilution method; type: functional

`C[C@@H](c1ncncc1F)[C@](O)(Cn1cncn1)c1ccc(F)cc1F` [VORICONAZOLE] was tested, and the Activity (HEK293) was “Non-Toxic” and the Activity (J774.A1) was “Non-Toxic”.
With `O=C(NNc1cccc(F)c1)c1nc(F)ccc1F` the MIC ([Candida] auris [1]) was 1.95 µg/mL (≈ 7.3 µM), the MIC (Candida albicans [2]) was 0.98 µg/mL (≈ 3.67 µM) and the MIC (Candida albicans [3]) was 0.98 µg/mL (≈ 3.67 µM). For the same compound, the MIC (Nakaseomyces glabratus [4]) was 7.8 µg/mL (≈ 29.2 µM), the MIC (Aspergillus terreus) was 3.9 µg/mL (≈ 14.6 µM) and the MIC ([Candida] auris [5]) was 1.95 µg/mL (≈ 7.3 µM). For the same compound, the MIC (Cryptococcus neoformans) was ≤ 0.06 µg/mL, the MIC (Candida albicans [6]) was 0.98 µg/mL (≈ 3.67 µM) and the MIC (Candida albicans [7]) was 1.95 µg/mL (≈ 7.3 µM). The MIC (Candida albicans [8]) was 3.9 µg/mL (≈ 14.6 µM), the MIC (Candida albicans [9]) was 1.95 µg/mL (≈ 7.3 µM) and the MIC (Nakaseomyces glabratus [10]) was 15.6 µg/mL (≈ 58.4 µM). The MIC (Aspergillus nidulans) was 1.95 µg/mL (≈ 7.3 µM), the MIC (Aspergillus fumigatus [11]) was > 31.3 µg/mL and the MIC (Pichia kudriavzevii) was 0.49 µg/mL (≈ 1.83 µM). The MIC (Aspergillus flavus) was > 31.3 µg/mL, the MIC (Aspergillus fumigatus [12]) was > 31.3 µg/mL and the MIC (Candida albicans [13]) was 1.95 µg/mL (≈ 7.3 µM). The MIC (Aspergillus fumigatus [14]) was > 31.3 µg/mL.
